B2AR ag = agonists of human beta-2 adrenergic receptor inducing internalization | P07550 | AID 504454 | 340,000 tested, 0.43% active | Am2.2-beta2AR cells, FAP receptor internalization, flow cytometry | response, % (test concentration not listed);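 active = response above a set limit, near 3 SD of response in nonfluorescent compounds, cut at about 42% in these data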
VLA-4 inh = inhibition in a human VLA-4 binding assay. VLA-4 expressing cells, ligand binding flow cytometry. inhibition, % (about 7 µM as worked out from the volumes in the protocol). 330,000 tested, 0.2% active. AID 2557; in the data active = inhibition above about 50%
Target sequence (P13612 whole entry, looked up): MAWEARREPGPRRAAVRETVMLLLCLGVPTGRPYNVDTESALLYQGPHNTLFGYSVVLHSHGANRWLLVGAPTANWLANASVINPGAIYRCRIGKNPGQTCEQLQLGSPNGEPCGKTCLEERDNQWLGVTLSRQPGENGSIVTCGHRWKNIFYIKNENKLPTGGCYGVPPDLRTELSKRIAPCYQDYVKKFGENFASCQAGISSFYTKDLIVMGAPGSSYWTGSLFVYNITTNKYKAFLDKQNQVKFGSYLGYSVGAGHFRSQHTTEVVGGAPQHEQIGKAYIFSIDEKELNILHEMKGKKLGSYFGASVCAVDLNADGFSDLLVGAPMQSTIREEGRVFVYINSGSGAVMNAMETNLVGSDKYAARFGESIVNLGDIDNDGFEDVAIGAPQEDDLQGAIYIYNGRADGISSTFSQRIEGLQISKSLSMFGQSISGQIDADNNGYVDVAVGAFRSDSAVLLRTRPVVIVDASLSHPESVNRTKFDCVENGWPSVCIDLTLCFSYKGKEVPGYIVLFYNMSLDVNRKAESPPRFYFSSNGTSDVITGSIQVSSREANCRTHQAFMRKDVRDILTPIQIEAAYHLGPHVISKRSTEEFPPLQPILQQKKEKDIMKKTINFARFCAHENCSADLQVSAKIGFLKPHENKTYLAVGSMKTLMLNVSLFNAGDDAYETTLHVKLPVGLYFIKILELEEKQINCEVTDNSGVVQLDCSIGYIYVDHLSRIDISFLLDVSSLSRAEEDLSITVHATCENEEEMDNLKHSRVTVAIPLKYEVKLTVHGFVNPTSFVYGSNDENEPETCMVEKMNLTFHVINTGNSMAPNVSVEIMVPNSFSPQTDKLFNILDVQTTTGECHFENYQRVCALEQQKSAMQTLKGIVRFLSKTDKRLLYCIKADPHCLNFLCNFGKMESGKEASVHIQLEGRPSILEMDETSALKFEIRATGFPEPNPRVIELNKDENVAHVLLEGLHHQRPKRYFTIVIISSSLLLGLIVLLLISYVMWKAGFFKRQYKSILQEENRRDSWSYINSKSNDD
CHOP inh = blocks CHOP induction under ER stress; 220,000 tested, 3.8% active; inhibition, % at 10 µM; CHO-K1 CHOP-promoter luciferase, tunicamycin-induced, 15-18 h;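 active = compounds that reduced the stress-induced luciferase reporter signal by more than about 70% of percent inhibition, limit read from the data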
XBP1 UPR activ = adaptive UPR (XBP1) activation; CHO-XBP1 luciferase reporter, IRE1-XBP1 UPR activation, luminescence; percent of tunicamycin response, DMSO as zero; activation, % at 20 µM; 330,000 tested, 0.33% active; AID 463104;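 active = versus positive control, 20 µM dose yields 30% or more activation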
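incubation = overnight seeding at 37 °C, 6 h compound treatment at 37 °C | assay system = CHO-XBP1 cells stably carrying IRE1-XBP1-driven luciferase reporter | input = 1000 cells per well | detection = luciferase luminescence | dosing = single point, 20 µM final compound, 1% DMSO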
UPR CHOP act = apoptotic UPR (CHOP) activation | CHO-CHOP luciferase reporter, luminescence; percent of tunicamycin response over DMSO baseline | activation, % at 10 µM | 330,000 tested, 0.34% active;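 active = at 10 µM dose, activation of 40% or more, normalized to positive control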
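Assay system: CHO cells with stable CHOP pathway luciferase reporter; Buffer or medium: F12 plus 10% serum; Times: 16-18 h cell attachment, then 6 h compound exposure, 37 °C; Signal: luciferase luminescence; Read-out basis: percent activation relative to tunicamycin control; Control set: tunicamycin high control, DMSO low control.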
VLA-4 allo CP = human VLA-4 allosteric modulation in cherry picked compounds. shares compounds with VLA-4 inh. U937 cells, HUTS-21 LIBS mAb binding, flow cytometry; LDV ligand present at threefold Kd. inhibition, % at 6.7 µM. 1,300 tested, 2% active. AID 2813; in the data active = inhibition above about 40%
Each line names hits and unclear results; the compound was inactive in the other large screens (follow-up assays come after a bar, where shown); ! = a repeat was not active. This is one part of a sample in which hits are shown more often than they occur.

O=C(c1cc(-c2ccncc2)nc2ccc(Br)cc12)N1CCN(c2ccccn2)CC1	none | VLA-4 allo CP inactive
CC(C(=O)NCc1ccccc1)n1cc([N+](=O)[O-])cn1 (stereo unspecified)	none (no result: CHOP inh)
Cc1ccc(CNC(=O)CCCc2cn(C)c3ccccc23)cc1	none (no result: CHOP inh) | VLA-4 allo CP inactive
CCCCCCCCNC(=O)/C(C#N)=C/c1ccc(SC)cc1	CHOP inh 93.1 | VLA-4 allo CP inactive
COc1ccc(C(=O)NC(CC(=O)O)c2cc([N+](=O)[O-])ccc2Cl)c(SC)c1 (stereo unspecified)	none
CCCC(=O)Nc1cccc(Oc2nc(C)cc(C)c2C#N)c1	VLA-4 inh 89 | VLA-4 allo CP inactive
COc1cc(/C=C2/C(=O)NN(c3ccc(Cl)cc3)C2=O)ccc1OC(=O)c1ccco1	none
COc1cc(OC)cc(C(=O)NC(C(=O)N2CCc3ccccc3C2)C(C)C)c1 (stereo unspecified)	VLA-4 inh 50 (no result: CHOP inh) | VLA-4 allo CP inactive
Cn1c(=N)n(CC(O)c2cccc3ccccc23)c2ccccc21 (stereo unspecified)	VLA-4 inh 51 (no result: CHOP inh) | VLA-4 allo CP inactive
Cc1cn(CC(=O)N2CCN(c3ccccn3)CC2)c(=O)[nH]c1=O	none (no result: VLA-4 inh, CHOP inh, XBP1 UPR activ, UPR CHOP act)
Cc1cc(C)cc(N(CC(=O)N2CCc3ccccc32)S(=O)(=O)c2c(C)noc2C)c1	none | VLA-4 allo CP inactive
Cc1ccc(NC(=O)CSc2cn[nH]n2)cc1	none (no result: CHOP inh)
COc1ccc(CC2(c3ccccc3)NC(=O)NC2=O)cc1 (stereo unspecified)	none (no result: VLA-4 inh, CHOP inh, XBP1 UPR activ, UPR CHOP act)
Cc1ccc(NC(=O)c2c(C(=O)Nc3ccccc3)sc3nc(C)cc(=O)n23)cc1	none
Cc1cccc(NC(=O)c2cc(S(=O)(=O)N3CCCCC3)ccc2Cl)n1	none (no result: VLA-4 inh, CHOP inh)
CC(C)(CNC(=O)c1ccc(S(=O)(=O)Nc2ccc(Cl)cc2)cc1)N1CCOCC1	none (no result: CHOP inh)
COc1ccccc1NC(=S)c1ccccc1	none
Cc1ccc2c(c1)N(CC(=O)NCc1cccs1)C(=O)C(C)O2 (stereo unspecified)	none
CCOc1ccc(C(=O)NCCC2=CCCCC2)cc1OCC	VLA-4 inh 51.8 | VLA-4 allo CP inactive
OC(CSc1ccccc1)CN1CCN(c2ccc(Cl)cc2)CC1 (stereo unspecified)	none (no result: VLA-4 inh, CHOP inh, XBP1 UPR activ, UPR CHOP act)
CCOc1ccc(S(=O)(=O)NCc2ccccc2Cl)cc1C(N)=O	none
CCN1CCN(Cc2ccc(NC(=O)c3cc(NC(=O)N4CCNC4=O)cc(OC)c3)cc2C(F)(F)F)CC1	VLA-4 inh 55.2 | VLA-4 allo CP inactive
CC(=O)Nc1nc(C)nc(-c2ccccc2OC(C)=O)n1	none
CC(C)NC(=O)N(C)C[C@H]1Oc2ccc(NC(=O)C3CC3)cc2C(=O)N([C@H](C)CO)C[C@@H]1C	none (no result: CHOP inh)
CCn1nc(C)cc1C(=O)N1CCCC(Nc2ccc(F)c(F)c2)C1 (stereo unspecified)	none (no result: CHOP inh)
N#Cc1cccc(NS(=O)(=O)c2ccccc2Cl)c1	none (no result: CHOP inh) | VLA-4 allo CP inactive
Cc1[nH]n(C(N)=S)c(=O)c1N=Nc1cccc([N+](=O)[O-])c1C	none (no result: CHOP inh)
CCC(=O)c1ccc(OCC(=O)OCC(=O)Nc2cccc(S(=O)(=O)N3CCOCC3)c2)cc1	none (no result: VLA-4 inh, CHOP inh, XBP1 UPR activ, UPR CHOP act)
CCn1c2ccccc2c2cc(NC(=O)c3cc(OC)cc(OC)c3)ccc21	none | VLA-4 allo CP inactive
Cc1ccc(S(=O)(=O)Nc2ccc3[nH]ccc3c2)cc1	none (no result: CHOP inh)
CCOc1ccc2[nH]c(C(=O)N/N=C/c3ccc(OC)cc3)cc2c1	B2AR ag 51.8, VLA-4 inh 55.6 (no result: CHOP inh) | VLA-4 allo CP inactive
COc1ccc(-n2c(=S)[nH]c3cc(C(=O)NCCCN4CCOCC4)ccc3c2=O)cc1OC	VLA-4 inh 56 (no result: CHOP inh) | VLA-4 allo CP inactive
CC(=O)Nc1nc(COc2ccc3ccccc3c2)cs1	VLA-4 inh 56 | VLA-4 allo CP inactive
CCOc1ccccc1C(=O)N(Cc1sccc1C)C1CCS(=O)(=O)C1 (stereo unspecified)	none (no result: CHOP inh)
COC(=O)c1sccc1NC(=O)Nc1ccccc1Cl	none (no result: CHOP inh)
O=C(NC1CCN(C(=O)NCc2ccccc2)CC1)c1ccccc1	none (no result: CHOP inh)
O=C(c1ccc(Br)cc1)c1cc([N+](=O)[O-])ccc1N1CCOCC1	none | VLA-4 allo CP inactive
CCN(CC(=O)NCc1ccc(F)cc1)S(=O)(=O)c1ccc(C)cc1	none (no result: CHOP inh) | VLA-4 allo CP inactive
COc1cccc(C(=O)Nc2ncc3c(n2)CC(C)CC3=O)c1 (stereo unspecified)	VLA-4 inh 61.8 | VLA-4 allo CP inactive
COc1nnc(-c2ccc(C)cc2)c2ccccc12	none (no result: CHOP inh)
Cc1ccc2nc(-c3ccc(SCC(=O)Nc4nc(C)cs4)nc3)[nH]c2c1	none
COc1ccc2[nH]c(S(=O)Cc3ncc(C)c(OC)c3C)nc2c1 (stereo unspecified)	VLA-4 inh 53.6! (no result: CHOP inh) | VLA-4 allo CP inactive
CN(C)S(=O)(=O)c1cc([N+](=O)[O-])ccc1N1CCCCCC1	none (no result: CHOP inh)
N#CC(C#N)=C1C=CC=CN1/C(=C\c1ccco1)C(=O)c1ccc(-c2ccccc2)cc1	VLA-4 inh 50, CHOP inh 107 (no result: XBP1 UPR activ, UPR CHOP act) | VLA-4 allo CP inactive
CCOCCCNC(=O)/C(C#N)=C/c1ccc(Cl)c([N+](=O)[O-])c1	VLA-4 inh 59.1 | VLA-4 allo CP inactive
CCOC(=O)C1CCN(c2nc3cc(OC)ccc3cc2C#N)CC1	none
COc1ccc(S(=O)(=O)NCc2ccccc2Cl)cc1OC	VLA-4 inh 93 | VLA-4 allo CP inactive
CC(=O)c1sc(NC(=O)c2ccccc2F)nc1-c1ccccc1	none
O=c1c2ccccc2nc2n1CCc1c-2[nH]c2ccccc12	VLA-4 inh 51 | VLA-4 allo CP inactive
O=C(c1cc(-c2ccc(Br)cc2)nc2ccccc12)N1CCN(c2ccccc2O)CC1	none (no result: CHOP inh) | VLA-4 allo CP inactive
O=C1CCCCC1CCc1ccncc1 (stereo unspecified)	none (no result: VLA-4 inh, CHOP inh, XBP1 UPR activ, UPR CHOP act)
CC(C)Oc1cccc(-c2cc(C(=O)N3CCN(c4ncccn4)CC3)c3ccccc3n2)c1	none | VLA-4 allo CP inactive
CS(=O)(=O)c1cccc(-c2csc(N3CCC(C(N)=O)CC3)n2)c1	none (no result: CHOP inh)
Cc1cccc(N2CCN(C(=O)c3ccc(Cl)c(NC4=NC5CS(=O)(=O)CC5S4)c3)CC2C)c1 (stereo unspecified)	none (no result: CHOP inh) | VLA-4 allo CP inactive
O=c1cc(NCc2ccc3c(c2)OCO3)[nH]c(=O)n1-c1ccc(Cl)cc1	none
COCCNC(=O)/C(C#N)=C/c1ccc(O)cc1	none | VLA-4 allo CP inactive
COCCCN(CC(=O)NCc1ccccc1)S(=O)(=O)c1ccc(C)cc1	none (no result: CHOP inh) | VLA-4 allo CP inactive
Cc1ccc(C)c(N2CCN(C(=O)Cc3ccc(NC4=NC5CS(=O)(=O)CC5S4)cc3)CC2)c1 (stereo unspecified)	VLA-4 inh 56 (no result: CHOP inh) | VLA-4 allo CP inactive
O=C(COC(=O)c1cc(S(=O)(=O)N2CCOCC2)ccc1F)c1ccccc1	none (no result: CHOP inh)
COc1ccc(/C=C/C(=O)Nc2ccccc2C(=O)NCC(c2ccc(OC)cc2)N(C)C)cc1 (stereo unspecified)	VLA-4 inh 53.9 (no result: CHOP inh) | VLA-4 allo CP inactive

Screening results (PubChem BioAssay)
